According to ChEMBL document CHEMBL4041513, “In silico identification, design and synthesis of novel piperazine-based antiviral agents targeting the hepatitis C virus helicase” (Eur J Med Chem, 2017):

Experiments:
Hepatitis C virus = assay: Antiviral activity against HCV genotype 1b infected in human HuH5.2 cells with persistent I389luc-ubi-neo/NS3-3'/5.1 replicon after 72 hrs by luciferase reporter gene assay; type: functional, cell-based, Hepacivirus hominis; conditions: Huh-5-2, 72 h
Summary of the method: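 Huh 5-2 cells carrying the genotype 1b I389luc-ubi-neo/NS3-3'/5.1 replicon were seeded at 6 500 cells/well in Geneticin-free DMEM/10% FCS and left overnight. Compounds from DMSO stocks were added in a four-step 1-to-5 series for the first screen or an eight-step 1-to-2 series for dose-response curves, then 72 h at 37 °C. Luciferase luminescence after lysis, as % of untreated controls, gave EC50; mean of ≥2 experiments.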

[1] = Cytotoxicity against human HuH5.2 cells assessed as reduction in cell viability after 72 hrs by MTS assay; type: cell-based, Huh-5-2
Summary of the method: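 Huh 5-2 cells carrying the genotype 1b I389luc-ubi-neo/NS3-3'/5.1 replicon were seeded at 6 500 cells/well in medium without Geneticin one day ahead. Compounds (DMSO stock) were added as 1:5 four-step or 1:2 eight-step dilutions for 72 h at 37 °C.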

[2] = Selectivity index, ratio of CC50 for human HuH5.2 cells to EC50 for HCV genotype 1b infected in human HuH5.2 cells with persistent I389luc-ubi-neo/NS3-3'/5.1 replicon
[3] = Inhibition of HCV NS3 helicase DNA unwinding activity using fluorescent DNA substrate by molecular beacon assay; design: species or system Hepacivirus hominis
Summary of the method: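 Molecular beacon unwinding reaction: 25 mM MOPS pH 6.5, 1.25 mM MgCl2, 5% DMSO, 5 µg/ml BSA, 0.01% Tween20, 0.05 mM DTT, 5 nM fluorescent DNA substrate, 12.5 nM NS3h, 1 mM ATP. Duplicate two-fold dilutions spanned 1 mM to 0.78 µM. Data normalised to no-inhibitor and no-enzyme controls; IC50 from variable-slope Hill fit.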

SMILES	EC50 (Hepatitis C virus) [µM]	EC90 (Hepatitis C virus) [µM]	CC50 at 72 h [1] [µM]	Ratio CC50/EC50 [2]	IC50 [3] [µM]
O=S(=O)(NCCCN1CCN(CCCNS(=O)(=O)c2ccc(Cl)cc2)CC1)c1ccccc1	19.9	> 64	81.5	4.1	–
COc1ccc(S(=O)(=O)NCCN2CCN(CCNS(=O)(=O)c3ccc(OC)c(OC)c3)CC2)cc1OC	85.8	> 87.3	> 87.3	>1	–
O=C(CCNS(=O)(=O)c1ccccc1)N1CCN(CCCNS(=O)(=O)c2ccccc2)CC1	> 202	> 202	> 202	–	–
COc1ccc(-c2ccc(/C=N/NC(=O)COc3cc(C)ccc3C)o2)cc1Cl	26.4	> 121	> 121	>4.5	–
Cc1ccc(S(=O)(=O)NCCCN2CCN(CCCNS(=O)(=O)c3ccc(C(C)(C)C)cc3)CC2)cc1	3.5	9.44	14.6	4.2	–
O=S(=O)(NCCCN1CCN(CCCNS(=O)(=O)c2ccc(C(F)(F)F)cc2)CC1)c1ccc(Cl)cc1	10.1	33.5	63.7	6.3	–
O=S(=O)(NCCCN1CCN(CCCNS(=O)(=O)c2ccc(C(F)(F)F)cc2)CC1)c1ccccc1	12.1	–	70.8	5.8	–
COc1ccc(C(=O)C2=C(O)C(=O)N(c3cnoc3C)C2c2ccc(C(C)(C)C)cc2)cc1OC (configuration not stated)	57.2	–	> 105	>1.8	–
O=S(=O)(NCCCN1CCN(CCNS(=O)(=O)c2ccccc2)CC1)c1ccccc1	69.2	212	> 214	>3.1	–
O=S(=O)(NCCCN1CCN(CCCNS(=O)(=O)c2ccccc2Cl)CC1)c1ccccc1Cl	–	–	> 182	–	–
Cc1ccc(S(=O)(=O)NCCCN2CCN(CCCNS(=O)(=O)c3ccc(Cl)cc3)CC2)cc1	9.93	36	48.8	4.9	–
O=S(=O)(NCCCN1CCN(CCCNS(=O)(=O)c2cccnc2)CC1)c1cccnc1	> 207	> 207	> 207	–	–
O=C(O)C1=CC(=C(c2ccc(O)c(C(=O)O)c2)c2ccc(O)c(C(=O)O)c2)C=CC1=O [AURINTRICARBOXYLIC ACID]	–	–	–	–	0.3
Cc1ccc(S(=O)(=O)NCCCN2CCN(CCCNS(=O)(=O)c3ccccc3)CC2)cc1	26.3	–	138	5.3	–
COc1ccc(S(=O)(=O)NCCC(=O)N2CCN(C(=O)CCNS(=O)(=O)c3ccc(OC)c(OC)c3)CC2)cc1OC	> 159	> 159	> 159	–	–
O=S(=O)(NCCCN1CCCCC1)c1ccc(Cl)cc1	61.9	–	145	2.3	–
CC(C)(C)c1ccc(C(=O)Oc2ccc3c(-c4ccccc4C(=O)O)c4ccc(=O)cc-4oc3c2)cc1	> 102	> 102	> 102	–	–
COc1ccc(OC)c(S(=O)(=O)NCCCN2CCN(CCCNS(=O)(=O)c3cc(OC)ccc3OC)CC2)c1	> 83.2	> 83.2	> 83.2	–	–
O=C1NC(=O)/C(=C\c2ccc(-c3ccc(Cl)cc3Cl)o2)S1	13.2	–	33.4	2.5	–
CC(=O)c1ccc(NC(=O)CSc2nnc(NC(=O)CCc3ccccc3)s2)cc1	> 113	> 113	> 113	–	–
O=c1nc2n(-c3cccc(Br)c3)c3ccccc3cc-2c(=O)[nH]1	81.7	–	> 136	>1.6	–
O=[N+]([O-])c1ccc(S(=O)(=O)NCCN2CCN(CCNS(=O)(=O)c3ccc([N+](=O)[O-])cc3)CC2)cc1	17.4	–	> 184	>10.6	–
Cc1ccc(S(=O)(=O)NCCCN2CCN(CCCNS(=O)(=O)c3ccc(-c4ccccc4)cc3)CC2)cc1	1.98	–	6.55	3.3	–
COc1ccc(S(=O)(=O)NCCN2CCN(CCNS(=O)(=O)c3ccc(OC)cc3)CC2)cc1	> 97.5	> 97.5	> 97.5	–	–
CCC[C@H](NC(=O)[C@@H]1[C@H]2CCC[C@H]2CN1C(=O)[C@@H](NC(=O)[C@@H](NC(=O)c1cnccn1)C1CCCCC1)C(C)(C)C)C(=O)C(=O)NC1CC1	–	–	–	58.8	–
O=S(=O)(NCCCN1CCN(CCCNS(=O)(=O)c2ccc(-c3ccccc3)cc2)CC1)c1ccc(Cl)cc1	2.12	–	4.43	2.1	–
CC(C)Oc1ccc(/C=N/N=C2/NC(=O)C(CC(=O)O)S2)cc1 (configuration not stated)	127	–	> 149	>1.1	–
